From ChEMBL document CHEMBL4038333, “Nonacidic Farnesoid X Receptor Modulators” (J Med Chem, 2017)
Calls of active or inactive are those of the source. The calls are words filed in the database; no cut-off is given here.

Tests used:
[1] = target: T1, Bile acid receptor (Homo sapiens) (UniProt Q96RI1); test: Transactivation of human FXR expressed in human HeLa cells co-expressing BSEP at 3 uM after 24 hrs by dual-glo luciferase reporter gene assay relative to GW4064; type: cell-based
T1 sequence (whole entry): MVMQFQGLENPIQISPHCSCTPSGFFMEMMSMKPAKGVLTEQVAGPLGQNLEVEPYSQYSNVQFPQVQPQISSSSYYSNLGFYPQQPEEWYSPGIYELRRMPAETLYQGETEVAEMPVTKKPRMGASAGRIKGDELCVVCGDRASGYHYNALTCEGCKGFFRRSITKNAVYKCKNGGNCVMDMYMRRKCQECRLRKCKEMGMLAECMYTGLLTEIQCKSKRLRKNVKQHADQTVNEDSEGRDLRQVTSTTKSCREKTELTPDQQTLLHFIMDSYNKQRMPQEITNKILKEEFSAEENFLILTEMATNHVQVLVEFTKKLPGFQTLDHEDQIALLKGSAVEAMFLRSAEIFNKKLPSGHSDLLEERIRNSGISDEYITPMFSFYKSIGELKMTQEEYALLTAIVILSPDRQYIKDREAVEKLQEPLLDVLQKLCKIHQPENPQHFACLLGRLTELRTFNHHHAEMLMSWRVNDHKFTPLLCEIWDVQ
Procedure, shortened: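 Full-length FXR reporter gene assay with constitutively expressed hFXR and hRXR, plus renilla luciferase for normalization and toxicity control. Maximum relative activation is expressed against the reference agonist at 3 µM, set as 100%.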

[2] = target: T2, Bile acid receptor (Homo sapiens, UniProt Q96RI1); test: Transactivation of human FXR expressed in human HeLa cells co-expressing BSEP after 24 hrs by dual-glo luciferase reporter gene assay; type: cell-based
T2 sequence (Q96RI1 whole entry): T1 sequence (whole entry)
Procedure, shortened: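 Full-length reporter system with constitutive expression of hFXR and hRXR. A constitutive Renilla luciferase served for normalization and as a toxicity control. Maximum relative activation was expressed against a reference FXR agonist at 3 µM, set as 100%.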

[3] = Lipophilicity, logD of compound at pH 7.4 by LC-MS analysis; type: physicochemical; details: buffer
[4] = system: HepG2; test: Cytotoxicity against human HepG2 cells at 50 uM after 48 hrs by WST-1 assay; type: cell-based; details: hepg2, 48 h
Procedure, shortened: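 HepG2 hepatocarcinoma cells were tested for viability by WST-1 (water-soluble tetrazolium) assay, with concentrations up to 100 µM.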

[5] = organism: Rattus norvegicus; test: Displacement of [3H]Ro15-4513 from GABAa receptor in Sprague-Dawley rat cerebral cortical membranes up to 10 uM after 1 hr by scintillation counting

Row | SMILES | max activation [1] | EC50 ([2]; read-out: EC50) [µM] | also measured
1 | Cc1ccc2nc(-c3cccc(Cl)n3)c(NCc3ccccc3)n2c1 | 31% | 0.08 | –
2 | C[C@H](CCC(=O)O)[C@H]1CC[C@H]2[C@@H]3[C@H](O)C[C@@H]4C[C@H](O)CC[C@]4(C)[C@H]3CC[C@]12C [CHENODIOL] | – | – | logD [3]: 0.53
3 | c1ccc(CNc2c(-c3cccs3)nc3ccc(-c4ccccc4)cn23)cc1 | 17% | 0.2 | –
4 | Fc1ccc2nc(-c3cccs3)c(NCc3ccccc3)n2c1 | inactive | – | EC50 ([2]; hela): Not Active
5 | Cc1ccc2nc(-c3ccc(Cl)cc3)c(NCc3ccccc3)n2c1 | 14% | 0.24 | –
6 | Cc1ccc2nc(-c3cccs3)c(N[C@H](C)c3ccccc3)n2c1 | 14% | 3.2 | –
7 | Cc1ccc2nc(-c3cccn3C)c(NCc3ccccc3)n2c1 | 17% | 1.1 | –
8 | Cc1ccc2nc(-c3nc(C)cs3)c(NCc3ccccc3)n2c1 | 19% | 0.22 | –
9 | COc1ccc(-c2nc3ccc(C)cn3c2NCc2ccccc2)cc1 | 16% | 1.27 | –
10 | Cc1ccc2nc(-c3cccs3)c(NCCc3ccccc3)n2c1 | 12% | 1 | –
11 | COc1ccc2nc(-c3cccs3)c(NCc3ccccc3)n2c1 | 18% | 0.83 | –
12 | Cc1ccc2nc(-c3ccc4c(c3)OCCO4)c(NCc3ccccc3)n2c1 | 15% | 0.17 | –
13 | Cc1ccc(CNc2c(-c3cccs3)nc3ccc(C)cn23)cc1 | 14% | 0.22 | –
14 | Cc1ccc2nc(-c3cccc(Cl)c3)c(NCc3ccccc3)n2c1 | 20% | 0.016 | –
15 | Cc1ccc2nc(-c3cc(Cl)ccn3)c(NCc3ccccc3)n2c1 | 27% | 0.0015 | –
16 | COc1cccc(-c2nc3ccc(C)cn3c2NCc2ccccc2)c1 | 16% | 0.25 | –
17 | Cc1ccc2nc(-c3cccs3)c(NCc3ccccc3)n2c1 | 15% | 0.54 | –
18 | Cc1ccc2nc(-c3ccsc3)c(NCc3ccccc3)n2c1 | 17% | 0.83 | –
19 | Cc1ccc2nc(-c3ccc(-c4ccccc4)cc3)c(NCc3ccccc3)n2c1 | 17% | 0.081 | –

Row | SMILES | max activation [1] | EC50 ([2]; read-out: EC50) [µM] | also measured
20 | Cc1ccc2nc(-c3ccc4ccccc4c3)c(NCc3ccccc3)n2c1 | 18% | 0.21 | –
21 | Cc1ccc2nc(-c3cccs3)c(N[C@@H](C)c3ccccc3)n2c1 | 12% | 1.3 | –
22 | CCc1ccn2c(NCc3ccccc3)c(-c3cccs3)nc2c1 | 16% | 1.2 | –
23 | CC[C@H]1[C@@H](O)[C@@H]2[C@H](CC[C@]3(C)[C@@H]([C@H](C)CCC(=O)O)CC[C@@H]23)[C@@]2(C)CC[C@@H](O)C[C@@H]12 [OBETICHOLIC ACID] | – | – | Activity [4]: Toxic; logD ([3]; read-out: logD): 0.81
24 | Cc1ccc2nc(-c3ccc(F)cc3)c(NCc3ccccc3)n2c1 | 21% | 0.17 | –
25 | Cc1ccc2nc(CCc3ccccc3)c(NCc3ccccc3)n2c1 | 12% | 0.31 | –
26 | COc1ccc(-c2nc3ccc(C)cn3c2NCc2ccccc2)cc1OC | 16% | 0.91 | –
27 | Cc1ccc2nc(-c3cnccn3)c(NCc3ccccc3)n2c1 | 18% | 1.2 | –
28 | Cc1ccc2nc(-c3ccccc3C)c(NCc3ccccc3)n2c1 | 35% | 0.26 | –
29 | Cc1ccc2nc(-c3cccnc3)c(NCc3ccccc3)n2c1 | 17% | 0.52 | –
30 | Cc1ccc2nc(/C=C/c3ccccc3)c(NCc3ccccc3)n2c1 | 13% | 1.16 | –
31 | Cc1ccc2nc(-c3ccncc3)c(NCc3ccccc3)n2c1 | 15% | 2 | –
32 | Cc1ccc2nc(-c3ccc(Cl)c(Cl)c3)c(NCc3ccccc3)n2c1 | 19% | 0.024 | –
33 | c1ccc(CNc2c(-c3cccs3)nc3ccccn23)cc1 | 14% | 4 | –
34 | Cc1ccc2nc(-c3ccco3)c(NCc3ccccc3)n2c1 | 17% | 0.56 | –
35 | COc1ccc(CNc2c(-c3cccs3)nc3ccc(C)cn23)cc1 | 14% | 0.17 | –
36 | Cc1cccc2nc(-c3cccs3)c(NCc3ccccc3)n12 | inactive | – | EC50 ([2]; hela): Not Active
37 | Cc1ccc2nc(-c3ccccc3Cl)c(NCc3ccccc3)n2c1 | inactive | – | EC50 ([2]; hela): Not Active
38 | Cc1ccc2nc(-c3ccccn3)c(NCc3ccccc3)n2c1 | 19% | – | inhibition [5]: inactive

Row | SMILES | max activation [1] | EC50 ([2]; read-out: EC50) [µM] | also measured
39 | Cc1ccc2nc(-c3cccs3)c(NCCCc3ccccc3)n2c1 | 18% | 0.23 | –
40 | Cc1ccc2nc(-c3ccccc3)c(NCc3ccccc3)n2c1 | 16% | 0.28 | –
41 | Cc1cccc(-c2nc3ccc(C)cn3c2NCc2ccccc2)c1 | 14% | 0.18 | –
42 | Cc1ccc2nc(-c3ccoc3)c(NCc3ccccc3)n2c1 | 16% | 1.9 | –
43 | CC(C)c1onc(-c2c(Cl)cccc2Cl)c1COc1ccc(/C=C/c2cccc(C(=O)O)c2)c(Cl)c1 | – | – | Activity [4]: Toxic; logD ([3]; read-out: logD): 1.01
44 | FC(F)(F)c1ccc2nc(-c3cccs3)c(NCc3ccccc3)n2c1 | 14% | 0.46 | –
45 | Cc1ccc2nc(Cc3ccccc3)c(NCc3ccccc3)n2c1 | inactive | – | EC50 ([2]; hela): Not Active
46 | Cc1ccc2nc(-c3ccc(Br)cc3)c(NCc3ccccc3)n2c1 | 14% | 0.43 | –
47 | Cc1ccc2nc(C3CCCCC3)c(NCc3ccccc3)n2c1 | inactive | – | EC50 ([2]; hela): Not Active
48 | Cc1ccc2nc(-c3cccs3)c(NCCCCc3ccccc3)n2c1 | 17% | 0.75 | –
49 | Cc1ccc2nc(-c3ccc(F)c(Cl)c3)c(NCc3ccccc3)n2c1 | 54% | 0.026 | –
50 | Cc1ccc2nc(-c3cccs3)c(Cc3ccccc3)n2c1 | 12% | 0.81 | –
51 | Cc1ccc(-c2nc3ccc(C)cn3c2NCc2ccccc2)cc1 | 14% | 0.13 | –
52 | c1ccc(CNc2c(-c3cccs3)nc3cnccn23)cc1 | inactive | – | EC50 ([2]; hela): Not Active
53 | Cc1ccc2nc(-c3ccc(Cl)cn3)c(NCc3ccccc3)n2c1 | 46% | 0.0074 | –
54 | Clc1ccc2nc(-c3cccs3)c(NCc3ccccc3)n2c1 | 26% | 0.16 | –
55 | O=C(O)c1ccn2c(NCc3ccccc3)c(-c3cccs3)nc2c1 | inactive | – | EC50 ([2]; hela): Not Active
56 | Brc1ccc2nc(-c3cccs3)c(NCc3ccccc3)n2c1 | 14% | 0.5 | –
